In PubChem BioAssay one finds viability, differential viability (reversal) and inhibition data, which are given here for 18 compounds.

The structures appear in SMILES notation. Activity calls are given as the source filed them. Unless noted, no stated cut-off is given here; in the data, active means inhibition above about 31%; inactive means the rest.

Assay [1] in a line: HUVEC growth inhibition – cell-based, human, primary screen (AID 575;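 active means viability at or below 30% in both replicate assays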;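 further: 100% = median of untreated cell wells with 0.1% DMSO on each plate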). To be noted: HUVEC proliferation, CellTiter-Glo luminescence, 72 h; at 10 µM; stronger effect = lower value. The procedure, abridged:
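Assay system: primary human umbilical vein endothelial cells / Buffer or medium: endothelial basal medium with 2% FBS plus growth supplements / Compound dosing: one dose, 10 µM final, 0.1% DMSO / Timing: 72 h treatment at 37 °C / Signal: CTG luminescence / Benchmarks: 32 DMSO-only cell-control wells (high), 32 MePR drug-control wells (low) per plate / Plate: collagen-coated 384-well format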
For orientation: Cellular ATP, detected with luciferase, serves as a proxy for viable cell number.

Assay [2] can be described thus: H69AR cell proliferation blockers – human, duplicate replicates, primary screen (AID 580;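 active means viability at or under a set limit in both replicates, limit being median viability minus 3 SD, cut at about 48% in these data, passing the limit was not always enough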;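 further: 100% = mean luminescence of untreated wells and 0% = no signal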). To be noted: H69AR lung tumor cells viability, ATP luminescence, 72 h; at 10 µM; stronger effect = lower value.
Assay [3] in a line: MRP1 drug-resistance reversers in H69AR cells – cell-based, doxorubicin co-treatment, pilot screen (AID 601;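 active means viability loss from added drug above about 55%, and viability with drug at most 40%, in both replicates, limit read from the data, passing the limit was not always enough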). To be noted: CellTiter-Glo, 72 h, at 10 µM; for differential viability (reversal): stronger effect = higher value.
Assay [4] can be described thus: yeast transport mutant growth inhibition pilot in 384-well plates, post-Golgi transport modulator project (AID 636). To be noted: absorbance 615 nm, about 18 h, stronger effect = higher value.
The nature of assay [5]: growth suppression of yeast trafficking mutant, preliminary HTS, modulators of trafficking downstream of Golgi apparatus project, 1536-format plate, OD 615 nm (AID 637; in the data active means inhibition above about 30%). To be noted: yeast transport mutant growth, absorbance 615 nm, 18 h; stronger effect = higher value.
The mark [6] stands for this setting: H69AR cells + 2 uM doxorubicin, measured here: viability with 2 uM doxorubicin, stronger effect = lower value.
[7] abbreviates: H69AR cells, compound alone cytotoxicity.

As usually defined, the viability is a read-out of living cells in per cent, often relative to untreated cells. For orientation: inhibition means the relative decrease from the control value, in per cent. As to `Cc1c(Cc2ccccc2)sc(N)c1C(N)=O`, the viability in assay [1] is 86.5% (inactive); in assay [2] it was 93.5% (inactive); in assay [3] (setting [6]), 90.6%; in assay [3] (setting [7]), 93.5%. Moreover, the differential viability (reversal) in assay [3] (H69AR cells + 2 uM doxorubicin) was 2.93% (inactive). Also, the values for the inhibition in assay [4] and in assay [5] were -3.77% (inactive) and 5.71% (inactive), respectively.

For `O=C1CN(c2ccccc2F)C(=O)CN1c1ccccc1F`, the viability was 112% (inactive) in assay [1], 102% (inactive) in assay [2], 92.2% in assay [3] (setting [6]) and 102% in assay [3] (setting [7]). Further, the differential viability (reversal) in assay [3] (H69AR cells + 2 uM doxorubicin) is 10.3% (inactive). In addition, the inhibition in assay [4] was -1.97% (inactive); in assay [5], -0.63% (inactive).

Regarding `O=S(=O)(NCCc1ccncc1)c1cc(Br)ccc1F`, the viability in assay [1] is 97.5% (inactive); in assay [2] it was 98.2% (inactive); in assay [3] (setting [6]), 84.8%; in assay [3] (setting [7]) it was 98.2%. Further, the differential viability (reversal) in assay [3] (H69AR cells + 2 uM doxorubicin) was 13.4% (inactive). Besides, the inhibition in assay [4] was -3.9% (inactive); in assay [5], 13.5% (inactive).

With `COc1cccc(C(=O)Nc2cnc(NC(=O)c3ccco3)cc2C)c1`, the viability in assay [1] was 103% (inactive); in assay [2], 86.6% (inactive); in assay [3] (setting [6]) it was 78.1%; in assay [3] (setting [7]) it was 86.6%. Moreover, the differential viability (reversal) in assay [3] (H69AR cells + 2 uM doxorubicin) was 8.55% (inactive). For the same compound, the inhibition in assay [4] was -2.21% (inactive); in assay [5], -4.44% (inactive).

With `CCCCOc1ccc(C(=O)Nc2ccc(N3CCN(C(=O)C(C)C)CC3)cc2)cc1`, the viability in assay [1] is 79.3% (inactive); in assay [2] it was 75% (inactive); in assay [3] (setting [6]), 81.7%; in assay [3] (setting [7]), 75%. Moreover, the differential viability (reversal) in assay [3] (H69AR cells + 2 uM doxorubicin) is -6.69% (inactive). In addition, the inhibition in assay [4] is -3.55% (inactive); in assay [5], 2.22% (inactive).

On to `CCOc1ccc(C(=O)Nc2cc(C)on2)cc1OCC`, for which the viability in assay [1] was 90.1% (inactive); in assay [2] it was 89.9% (inactive); in assay [3] (setting [6]) it was 89.6%; in assay [3] (setting [7]), 89.9%. The differential viability (reversal) in assay [3] (H69AR cells + 2 uM doxorubicin) was 0.35% (inactive). Besides, the inhibition in assay [4] was -4.87% (inactive); in assay [5], 3.17% (inactive).

Take `Cc1nc(C)c(C(=O)OCC(=O)N2CCN(c3ccccc3)CC2)s1`: the viability in assay [1] is 108% (inactive); in assay [2], 95.8% (inactive); in assay [3] (setting [6]) it was 88.1%; in assay [3] (setting [7]), 95.8%. In assay [3] (H69AR cells + 2 uM doxorubicin), the differential viability (reversal) is 7.64% (inactive). Further, the inhibition was -4.55% (inactive) in assay [4] and 4.29% (inactive) in assay [5].

On to `Cc1ccc(-n2c(-c3ccncc3)nnc2-c2cccs2)cc1`, for which the viability in assay [1] was 95.2% (inactive); in assay [2] it was 79.9% (inactive); in assay [3] (setting [6]), 40.6%; in assay [3] (setting [7]) it was 79.9%. The differential viability (reversal) in assay [3] (H69AR cells + 2 uM doxorubicin) was 39.3% (inactive). Besides, the figures for the inhibition in assay [4] and in assay [5] were -6.53% (inactive) and 9.37% (inactive), respectively.

Take `COc1cccc(Oc2ccc(N)cc2)c1`: the viability in assay [1] was 74.9% (inactive); in assay [2], 74.8% (inactive); in assay [3] (setting [6]), 81.7%; in assay [3] (setting [7]), 74.8%. Besides, the differential viability (reversal) in assay [3] (H69AR cells + 2 uM doxorubicin) is -6.83% (inactive). For the same compound, the inhibition is 0% (inactive) in assay [4] and -3.33% (inactive) in assay [5].

Regarding `CCOC(=O)CSc1nnc(CNC(=O)c2ccc(OC)c(OC)c2)n1C`, the viability is 107% (inactive) in assay [1], 95.7% (inactive) in assay [2], 97.8% in assay [3] (setting [6]) and 95.7% in assay [3] (setting [7]). For the same compound, in assay [3] (H69AR cells + 2 uM doxorubicin), the differential viability (reversal) is -2.17% (inactive). For the same compound, the inhibition was -1.82% (inactive) in assay [4] and -2.54% (inactive) in assay [5].

Turning to `COC(=O)c1ccc(CSc2nc3ccccc3c(=O)n2Cc2ccco2)o1`, the viability is 81.2% (inactive) in assay [1], 84.4% (inactive) in assay [2], 92.3% in assay [3] (setting [6]) and 84.4% in assay [3] (setting [7]). For the same compound, the differential viability (reversal) in assay [3] (H69AR cells + 2 uM doxorubicin) was -7.85% (inactive). Further, the inhibition in assay [4] is -4.94% (inactive); in assay [5], -1.11% (inactive).

Consider `Cn1c(=O)c(=O)n(C)c2cc(S(=O)(=O)Nc3ccc4c(c3)OCCO4)ccc21`, for which the viability was 99.5% (inactive) in assay [1], 94.9% (inactive) in assay [2], 88.2% in assay [3] (setting [6]) and 94.9% in assay [3] (setting [7]). Also, the differential viability (reversal) in assay [3] (H69AR cells + 2 uM doxorubicin) is 6.65% (inactive). The inhibition in assay [4] was -0.67% (inactive); in assay [5], 8.41% (inactive).

For `O=C(CCN1CCN(CCO)CC1)Nc1ccc(OCc2ccccc2)cc1`, the viability in assay [1] was 76.5% (inactive); in assay [2] it was 88.9% (inactive); in assay [3] (setting [6]) it was 82.9%; in assay [3] (setting [7]), 88.9%. Moreover, in assay [3] (H69AR cells + 2 uM doxorubicin), the differential viability (reversal) was 6.03% (inactive). In addition, the inhibition in assay [4] is -2.6% (inactive); in assay [5], -6.67% (inactive).

Turning to `CC(C)OC(=O)CSc1nnc(-c2ccccn2)n1-c1ccccc1`, the viability in assay [1] is 87.3% (inactive); in assay [2] it was 92.1% (inactive); in assay [3] (setting [6]) it was 94.8%; in assay [3] (setting [7]), 92.1%. Besides, the differential viability (reversal) in assay [3] (H69AR cells + 2 uM doxorubicin) is -2.68% (inactive). The inhibition in assay [4] is -1.87% (inactive); in assay [5], -9.52% (inactive).

In the case of `c1ccc2c(c1)c1c3n2CCNC3CCC1` (stereo unspecified), the viability in assay [1] was 91.1% (inactive); in assay [2], 91.4% (inactive); in assay [3] (setting [6]) it was 86.7%; in assay [3] (setting [7]), 91.4%. Also, in assay [3] (H69AR cells + 2 uM doxorubicin), the differential viability (reversal) was 4.74% (inactive). Also, the inhibition is -4.13% (inactive) in assay [4] and 0% (inactive) in assay [5].

Take `CCC(C)(C)n1nnnc1C(c1ccccc1OC)N1CCSCC1` (stereo unspecified): the viability in assay [1] is 99.6% (inactive); in assay [2] it was 90% (inactive); in assay [3] (setting [6]), 82.3%; in assay [3] (setting [7]), 90%. Moreover, the differential viability (reversal) in assay [3] (H69AR cells + 2 uM doxorubicin) is 7.71% (inactive). The inhibition is -0.78% (inactive) in assay [4] and -4.76% (inactive) in assay [5].

As for `Cc1ccccc1CN1CCN(CC(=O)NCc2ccco2)C1=O`, the viability in assay [1] is 101% (inactive); in assay [2], 83% (inactive); in assay [3] (setting [6]) it was 83.7%; in assay [3] (setting [7]), 83%. In addition, the differential viability (reversal) in assay [3] (H69AR cells + 2 uM doxorubicin) is -0.72% (inactive). For the same compound, the inhibition in assay [4] was -1.17% (inactive); in assay [5], 4.92% (inactive).

For the compound `CSc1nsc(SCC(=O)N2CCc3ccccc32)n1`, the viability in assay [1] was 98.6% (inactive); in assay [2], 96.8% (inactive); in assay [3] (setting [6]) it was 92.2%; in assay [3] (setting [7]) it was 96.8%. Besides, the differential viability (reversal) in assay [3] (H69AR cells + 2 uM doxorubicin) is 4.61% (inactive). Moreover, the inhibition in assay [4] was -6.05% (inactive); in assay [5], 3.33% (inactive).
